Drawing on ChEMBL document CHEMBL6177914, “Human microbiome derived synthetic antimicrobial peptides with activity against Gram-negative, Gram-positive, and antibiotic resistant bacteria” (RSC Med Chem, 2025), this text covers MIC, Activity and Retention_time for 3 compounds.

Values after ≈ are worked out from the molar mass of the structure shown. Active and inactive are the calls of the source. The calls are words filed in the database; no cut-off is given here.

In data set [1] the test system is Staphylococcus aureus. Briefly: Antibacterial activity against Staphylococcus aureus ATCC 25923 assessed as inhibition of bacterial growth incubated for 24 hrs by absorbance based microplate reader analysis. It counts as functional. The following applies: read-out: MIC100. The method in brief: (§1)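 Broth microdilution. A single colony was grown 24 h in its recommended broth, then diluted 1:10 000 in the same medium. Peptide serial dilutions were added from DMSO stock at 4 µL per 196 µL inoculated medium. Plates were incubated aerobically or anaerobically as each pathogen requires, at 37 °C for 24 h, and OD600 was read. Duplicate wells; assay repeated five times independently.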

The test system of data set [2] is Staphylococcus aureus. Nature of the data set: Antibacterial activity against Staphylococcus aureus ATCC 25923 assessed as reduction in bacterial growth at MIC concentration measured after 24 hrs by time-kill kinetic analysis. It counts as functional, organism-based. The procedure, abridged: (§2)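 Samples (5 µL) taken at 0, 1, 2, 4, 6, 12, 18 and 24 h, tenfold diluted in 0.85% NaCl, and plated on TSA overnight at 37 °C for CFU counts. Two independent duplicates.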

Data set [3] relates to Enterococcus faecium. Nature of the data set: Antibacterial activity against vancomycin resistant Enterococcus faecium BAA 2317 assessed as inhibition of bacterial growth incubated for 24 hrs by absorbance based microplate reader analysis. It counts as functional. The method in brief:
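Broth microdilution. A single colony was grown 24 h in its recommended broth, then diluted 1:10 000 in the same medium. Peptide serial dilutions were added from DMSO stock at 4 µL per 196 µL inoculated medium. Plates were incubated aerobically or anaerobically as each pathogen requires, at 37 °C for 24 h, and OD600 was read. MIC was the lowest concentration giving 100% growth inhibition. Duplicate wells; assay repeated five times independently.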

The subject of data set [4] is Staphylococcus aureus. Nature of the data set: Antibacterial activity against Staphylococcus aureus ATCC 25923 assessed as reduction in surviving bacteria at MIC concentration measured after 12 hrs by time-kill kinetic analysis. It counts as functional. The procedure, abridged:
as §2

Data set [5] deals with Staphylococcus aureus. Briefly: Antibacterial activity against Staphylococcus aureus ATCC 25923 assessed as reduction in colony forming units at MIC concentration measured after 2 hrs by time-kill kinetic analysis. It counts as functional. The procedure, abridged: as §2
Data set [6] relates to Staphylococcus aureus. Nature of the data set: Antibacterial activity against methicillin resistant Staphylococcus aureus BAA 2313 assessed as inhibition of bacterial growth incubated for 24 hrs by absorbance based microplate reader analysis. The format is functional. The procedure, abridged: as §1
The subject of data set [7] is Salmonella enterica. Briefly: Antibacterial activity against Salmonella enterica ATCC 13314 assessed as inhibition of bacterial growth incubated for 24 hrs by absorbance based microplate reader analysis. It counts as functional. The method in brief: (§3)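 Broth microdilution. An overnight single-colony culture in recommended broth was diluted 1:10 000, and peptide serial dilutions in DMSO were added (4 µL into 196 µL). Plates incubated 24 h at 37 °C, aerobic or anaerobic as required, then OD600 read. Inhibition was calculated against pathogen-only and blank wells.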

Data set [8] relates to Pseudomonas aeruginosa. Nature of the data set: Antibacterial activity against Pseudomonas aeruginosa BAA 1744 assessed as inhibition of bacterial growth incubated for 24 hrs by absorbance based microplate reader analysis. It counts as functional. The procedure, abridged: as §3
The test system of data set [9] is Enterococcus faecium. Nature of the data set: Bactericidal activity against vancomycin resistant Enterococcus faecium BAA 2317 assessed as inhibition of bacterial growth at MIC concentration incubated for 48 hrs by broth microdilution assay. It counts as functional, organism-based. The method in brief:
(§4)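 Plates were incubated 48 h at 37 °C and examined for colonies. A fidaxomicin-treated culture at 1 µM served as the control.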

Data set [10] concerns Pseudomonas aeruginosa. Nature of the data set: Bactericidal activity against Pseudomonas aeruginosa BAA 1744 assessed as inhibition of bacterial growth at MIC concentration incubated for 48 hrs by broth microdilution assay. It counts as functional, organism-based. The method in brief:
(§5)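 From broth-microdilution wells showing no growth, 10 µL was spotted onto agar and incubated 48 h at 37 °C. Plates were inspected for colonies. Fidaxomicin at 1 µM served as control.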
For orientation: In broth dilution the organism is exposed to a series of concentrations in liquid medium.

The subject of data set [11] is Escherichia coli. Briefly: Antibacterial activity against Escherichia coli ATCC 33694 assessed as inhibition of bacterial growth incubated for 24 hrs by absorbance based microplate reader analysis. The format is functional. The following applies: read-out: MIC100. The method in brief: as §3
Another data set concerns Clostridioides difficile. Briefly: Bactericidal activity against Clostridium difficile ATCC 43602 assessed as inhibition of bacterial growth at MIC concentration incubated for 48 hrs by broth microdilution assay. It counts as functional, organism-based. The procedure, abridged: as §5
In data set [12] the test system is Listeria monocytogenes. Nature of the data set: Bactericidal activity against Listeria monocytogenes ATCC 15313 assessed as inhibition of bacterial growth at MIC concentration incubated for 48 hrs by broth microdilution assay. The format is functional, organism-based. The procedure, abridged:
as §5

The subject of data set [13] is Staphylococcus aureus. Nature of the data set: Bactericidal activity against methicillin resistant Staphylococcus aureus BAA 2313 assessed as inhibition of bacterial growth at MIC concentration incubated for 48 hrs by broth microdilution assay. The format is functional, organism-based. The method in brief:
as §4

Data set [14] relates to Listeria monocytogenes. Nature of the data set: Antibacterial activity against Listeria monocytogenes ATCC 15313 assessed as inhibition of bacterial growth incubated for 24 hrs by absorbance based microplate reader analysis. The following applies: read-out: MIC100. It counts as functional. The method in brief:
as §1

Data set [15] concerns Salmonella enterica. Briefly: Bactericidal activity against Salmonella enterica ATCC 13314 assessed as inhibition of bacterial growth at MIC concentration incubated for 48 hrs by broth microdilution assay. The format is functional, organism-based. The procedure, abridged: as §5
The subject of data set [16] is Escherichia coli. Briefly: Bactericidal activity against Escherichia coli ATCC 33694 assessed as inhibition of bacterial growth at MIC concentration incubated for 48 hrs by broth microdilution assay. It counts as functional, organism-based. The method in brief: as §5
Data set [17] deals with Caco-2. Briefly: Anti-inflammatory activity in human Caco-2 cells infected with Clostridium difficile ATCC 43602 assessed as reduction in IL-1beta level at MIC concentration by ELISA relative to control. The format is functional. Set-up: scale not given: the % may be the effect or the level left. The procedure, abridged:
(§6)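 Caco-2 cells grown in DMEM + 10% FBS, 37 °C, 5% CO2, to 90% confluence, then seeded 30 000 cells/well and held 24 h. C. difficile was grown overnight anaerobically in meat broth, washed in PBS, and 1 µL of 0.5 OD600 culture added per 300 µL medium. […] Cytokine in supernatant measured by ELISA; three independent replicates.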

Data set [18] deals with Staphylococcus aureus. Briefly: Bactericidal activity against Staphylococcus aureus ATCC 25923 assessed as inhibition of bacterial growth at MIC concentration incubated for 48 hrs by broth microdilution assay. It counts as functional, organism-based. The procedure, abridged: as §5
The nature of data set [19]: Retention time of compound by RP-HPLC analysis. It counts as physicochemical. The method in brief:
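Analytical reversed-phase HPLC.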

For data set [20], the system named is Caco-2. Briefly: Anti-inflammatory activity in human Caco-2 cells infected with Clostridium difficile ATCC 43602 assessed as reduction in IL-8 level at MIC concentration by ELISA relative to control. The format is functional. More on the design: scale not given: the % may be the effect or the level left. The method in brief: as §6

With `CC1(C)S[C@@H]2[C@H](NC(=O)[C@H](N)c3ccc(O)cc3)C(=O)N2[C@H]1C(=O)O` [AMOXICILLIN], the MIC amounted to 5 µM (≈ 1.83 µg/mL) with Staphylococcus aureus [1], 35 µM (≈ 12.8 µg/mL) with Enterococcus faecium [3] (read-out: MIC100) and 35 µM (≈ 12.8 µg/mL) with Staphylococcus aureus [6] (read-out: MIC100). Also, the outcome with Staphylococcus aureus [2] was Active. Besides, the Activity with Staphylococcus aureus [4] is reported as 5 log10CFU/ml; in the data set on Staphylococcus aureus [5] it was 4 log10CFU/ml.

Turning to `CC[C@H](C)[C@H](NC(=O)CNC(=O)CNC(=O)[C@H](CO)NC(=O)[C@@H](NC(=O)[C@H](CCCCN)NC(=O)[C@H](CO)NC(=O)[C@H](CC(C)C)NC(=O)[C@H](CCC(=O)O)NC(=O)[C@@H](NC(=O)[C@H](CCC(=O)O)NC(=O)[C@H](CC(N)=O)NC(=O)[C@H](CC(C)C)NC(=O)[C@H](CCCCN)NC(=O)[C@H](CC(N)=O)NC(=O)[C@@H](N)CCSC)C(C)C)[C@@H](C)CC)C(=O)NCC(=O)N1CCC[C@H]1C(=O)N[C@@H](CC(C)C)C(=O)N[C@H](C(=O)N[C@H](C(=O)N1CCC[C@H]1C(=O)N[C@H](C(=O)N[C@@H](C)C(=O)N[C@@H](C)C(=O)N[C@H](C(=O)N[C@@H](CC(C)C)C(=O)NCC(=O)N[C@@H](Cc1ccccc1)C(=O)N[C@@H](CC(C)C)C(=O)N[C@@H](C)C(=O)N[C@H](C(=O)N[C@@H](CC(=O)O)C(=O)N[C@@H](C)C(=O)N[C@@H](Cc1c[nH]c2ccccc12)C(=O)N[C@@H](CC(N)=O)C(=O)N[C@@H](Cc1cnc[nH]1)C(=O)N[C@@H](C)C(=O)N[C@@H](CC(=O)O)C(=O)N[C@@H](CCC(=O)O)C(=O)N[C@@H](CC(C)C)C(=O)N[C@H](C(=O)N[C@@H](C)C(=O)NCC(=O)N[C@H](C(=O)N[C@@H](CCCCN)C(=O)N[C@@H](CCC(N)=O)C(=O)NCC(=O)N[C@@H](Cc1c[nH]c2ccccc12)C(=O)N[C@@H](CCC(=O)O)C(=O)N[C@@H](CCCNC(=N)N)C(=O)N[C@@H](CO)C(=O)O)C(C)C)C(C)C)[C@H](C)O)[C@@H](C)CC)C(C)C)[C@@H](C)CC)C(C)C`, the outcome in the data set with Salmonella enterica [7] and in the data set on Pseudomonas aeruginosa [8] was inactive. Also, the outcome with Enterococcus faecium [9], in the data set with Pseudomonas aeruginosa [10], in the data set with Staphylococcus aureus [2], in the data set with Clostridioides difficile, with Listeria monocytogenes [12] and with Staphylococcus aureus [13] was Active. Also, the result with Salmonella enterica [15], in the data set on Escherichia coli [16] and in the data set with Staphylococcus aureus [18] was Active. Besides, the MIC with Escherichia coli [11] came out at 7.5 µM (≈ 41.4 µg/mL); in the data set with Listeria monocytogenes [14], 1.2 µM (≈ 6.62 µg/mL). Further, the Activity with Staphylococcus aureus [4] is listed as 5 log10CFU/ml; with Staphylococcus aureus [5], 2 log10CFU/ml; in the data set on Caco-2 [17], 91%.

Consider H-SGGIGPLVIP-NH2, for which the outcome in the data set with Salmonella enterica [7], in the data set on Enterococcus faecium [3] and in the data set with Staphylococcus aureus [6] was inactive. In data set [19], this compound showed a Retention_time of 13.82 min. Moreover, the outcome in the data set with Enterococcus faecium [9], with Pseudomonas aeruginosa [10], in the data set with Clostridioides difficile, with Listeria monocytogenes [12], in the data set with Staphylococcus aureus [13] and in the data set with Salmonella enterica [15] was Active. Moreover, the result in the data set with Escherichia coli [16] and with Staphylococcus aureus [18] was Active. The Activity in the data set with Caco-2 [20] amounted to 6%.
